What all share (assay type): cell-based
One test has as its system MCF-7. Kind of test: Anticancer screening, MTT assay, 72 h. As to conditions: Homo sapiens, MCF7, 72 h. In outline:
(§1)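 Monolayer cultures were kept at 37 °C, 5% CO2 and plated on day 0 at 3 × 10^4 cells/mL (HCT 116, H460) or 5 × 10^4 cells/mL (MCF-7). Test agents were added in ten-fold dilutions (10−8 to 10−4 M) and incubated 72 h. Growth was read by MTT at 570 nm. GI50 is the concentration giving 50% inhibition. Two independent experiments were run, points at least in triplicate.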

A further test relates to Capan-1. Kind of test: Anticancer screening, MTS cell proliferation assay, 72 h. The following applies: Homo sapiens, CAPAN-1, 72 h. In short, it runs like this: (§2)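 Human solid-tumour lines were grown as monolayers in supplier-recommended media at 37 °C, 5% CO2. LN-229 was seeded at 375 and Capan-1 at 250 cells/well and incubated overnight. Cells were then exposed for 72 h to seven concentrations (100 to 6.4 × 10−3 µM). MTS reagent was added and absorbance read at 490 nm. Two independent experiments were run, each point at least in triplicate.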

Another test deals with HCT 116. Kind of test: Anticancer screening, MTT assay, 72 h. As to conditions: Homo sapiens, HCT-116, 72 h. In outline:
as §1

The test system of a further test is H460. Kind of test: Anticancer screening, MTT assay, 72 h. The following applies: Homo sapiens, NCI-H460, 72 h. In short, it runs like this:
as §1

Another test relates to Z-138. Kind of test: Anticancer screening, MTS cell proliferation assay, 72 h. As to conditions: Homo sapiens, Z-138, 72 h. In outline: (§3)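 HL-60, K-562, Z-138 and DND-41 suspension cells were seeded at 2500–6000 cells/well directly into wells already containing test compound at seven concentrations (100 to 6.4 × 10−3 µM). After 72 h, MTS reagent was added and absorbance read at 490 nm. GI50 is the concentration giving 50% growth inhibition. Two independent experiments were run, each point at least in triplicate.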

The test system of the next test is K-562. The test is described as above. The following applies: Homo sapiens, K562, 72 h. In outline: as §3
A further test deals with LN-229. Briefly: Anticancer screening, MTS cell proliferation assay, 72 h. As to conditions: Homo sapiens, LN-229, 72 h. In short, it runs like this:
as §2

In another test the test system is HL-60. Kind of test: Anticancer screening, MTS cell proliferation assay, 72 h. The following applies: Homo sapiens, HL-60, 72 h. In outline: as §3
Another test relates to DND-41. The description is as above. As to conditions: Homo sapiens, DND41, 72 h. In short, it runs like this:
as §3

Counter-ions that a name gives are not always drawn.

We go through three compounds from article PMC7548052 (Molecular Diversity, 2020).

Turning to `C=C(CC(=O)OC)C(=O)NCCCCNc1cc(C(F)(F)F)nc2c(C(F)(F)F)cccc12` [Compound 13, Methyl 3-[(4-{[2,8-bis(trifluoromethyl)quinolin-4-yl]amino}butyl)carbamoyl]but-3-enoate], the 50% growth inhibitory concentration (GI50) in the test on MCF-7 is 1.4 ± 0.1 µM; with Capan-1 it was 32.2 ± 2.7 µM; with HCT 116, 2 ± 0.8 µM; in the test with H460, 3.5 ± 1.3 µM; in the test with Z-138, 12.2 ± 0.1 µM; in the test with K-562, 46.9 ± 0.7 µM. For the same compound, the GI50 in the test on LN-229 worked out at 10.8 ± 2.5 µM; with HL-60 it was 10.3 ± 1.5 µM; in the test with DND-41, 36.7 ± 10 µM.
As for `OC(c1cc(C(F)(F)F)nc2c(C(F)(F)F)cccc12)C1CCCCN1` (stereo not drawn) [MQ, mefloquine hydrochloride, reference compound], the GI50 in the test on MCF-7 was 1.3 ± 0.2 µM; in the test with Capan-1, 2 ± 0.1 µM; in the test with HCT 116, 2 ± 0.1 µM; in the test with H460, 1.5 ± 0.1 µM; in the test on Z-138, 12.6 ± 0.1 µM; in the test on K-562, 9.4 ± 0.3 µM. Further, the GI50 in the test with LN-229 was 0.1 ± 0.1 µM; in the test with HL-60, 5.9 ± 3.2 µM; in the test on DND-41 it was 3.2 ± 0.2 µM.
As for `COc1cc(NC(C)CCCN)c2ncccc2c1` (stereo not drawn) [PQ, primaquine diphosphate, reference compound], the GI50 in the test on MCF-7 is 7 ± 1.5 µM; in the test on Capan-1 it was 9 ± 3.2 µM; in the test on HCT 116, 17 ± 1 µM; in the test with H460, 17 ± 3 µM; in the test on Z-138 it was 10.2 ± 0.5 µM; in the test with K-562 it was 43.3 ± 0.1 µM. Moreover, the results for the GI50 in the test on LN-229, in the test on HL-60 and in the test with DND-41 were 9.9 ± 0.4 µM, 7 ± 0.5 µM and 14 ± 1 µM, respectively.
